What was measured:
Conditions in all cases: in vivo
[1] = tested on: Colon; assay: Biodistribution in Wistar rat colon at 11+/-2 MBq, iv after 80 mins; type: ADME, organism-based
Summary of the method: (§1)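 Male Wistar rats (12 h light/dark, chow ad libitum) were fitted with a femoral arterial cannula under isoflurane. They were pretreated via tail vein with saline, cyclosporin A (50 mg/kg), or nonradioactive tracer compound (15 mg/kg; 10 mg/mL in saline with 35% ethanol). The 11C tracer was then given via penile vein, followed by 76 min microPET. Animals were then terminated; excised tissues were weighed and gamma-counted with decay correction. Values are SUVs (tissue MBq/g × body weight g / injected MBq).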

[2] = Biodistribution in Wistar rat red blood cells at 11+/-2 MBq, iv after 80 mins; type: ADME, organism-based, Erythrocyte
[3] = tested on: Pons; assay: Biodistribution in Wistar rat pons at 11+/-2 MBq, iv after 80 mins; type: ADME, organism-based
[4] = Biodistribution in Wistar rat bulbus olfactorius at 11+/-2 MBq, iv after 80 mins; type: ADME, organism-based, Olfactory bulb
[5] = tested on: Pancreas; assay: Biodistribution in 15 mg/kg unlabeled 6,7-dimethoxy-2-(3-(5-methoxy-3,4-dihydronaphthalen-1(2H)-ylidene)propyl)-1,2,3,4-tetrahydroisoquinoline pretreated Wistar rat pancreas at 13+/-2 MBq, iv after 80 mins; type: ADME, organism-based; design: dose 15 mg/kg, route intravenous
Summary of the method: (§2)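 Male Wistar rats given saline or unlabeled compound via tail vein: 15 mg/kg, dissolved at 10 mg/mL in saline with 35% ethanol. [11C] tracer (8-15 MBq) then given via penile vein. After microPET scanning the anesthetized rats were killed. Tissues were excised and weighed, and blood was spun for plasma and cell fraction. γ counting with decay correction. Results as SUV (tissue MBq/g × body weight/injected dose).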

[6] = Biodistribution in 15 mg/kg unlabeled 6,7-dimethoxy-2-(3-(5-methoxy-3,4-dihydronaphthalen-1(2H)-ylidene)propyl)-1,2,3,4-tetrahydroisoquinoline pretreated Wistar rat bulbus olfactorius at 13+/-2 MBq, iv after 80 mins; type: ADME, organism-based, Olfactory bulb; design: dose 15 mg/kg, route intravenous; summary of the method: as §2
[7] = tested on: Heart; assay: Biodistribution in 15 mg/kg unlabeled 6,7-dimethoxy-2-(3-(5-methoxy-3,4-dihydronaphthalen-1(2H)-ylidene)propyl)-1,2,3,4-tetrahydroisoquinoline pretreated Wistar rat heart at 13+/-2 MBq, iv after 80 mins; type: ADME, organism-based; design: dose 15 mg/kg, route intravenous; summary of the method: as §2
[8] = Biodistribution in 15 mg/kg unlabeled 6,7-dimethoxy-2-(3-(5-methoxy-3,4-dihydronaphthalen-1(2H)-ylidene)propyl)-1,2,3,4-tetrahydroisoquinoline pretreated Wistar rat amygdala at 13+/-2 MBq, iv after 80 mins; type: ADME, organism-based; design: dose 15 mg/kg, route intravenous; summary of the method: as §2
[9] = tested on: Liver; assay: Biodistribution in 15 mg/kg unlabeled 6,7-dimethoxy-2-(3-(5-methoxy-3,4-dihydronaphthalen-1(2H)-ylidene)propyl)-1,2,3,4-tetrahydroisoquinoline pretreated Wistar rat liver at 13+/-2 MBq, iv after 80 mins; type: ADME, organism-based; design: dose 15 mg/kg, route intravenous; summary of the method: as §2
[10] = tested on: Kidney; assay: Biodistribution in Wistar rat kidney at 11+/-2 MBq, iv after 80 mins; type: ADME, organism-based; summary of the method: as §1
[11] = tested on: Spleen; assay: Biodistribution in Wistar rat spleen at 11+/-2 MBq, iv after 80 mins; type: ADME, organism-based
[12] = tested on: Kidney; assay: Biodistribution in 15 mg/kg unlabeled 6,7-dimethoxy-2-(3-(5-methoxy-3,4-dihydronaphthalen-1(2H)-ylidene)propyl)-1,2,3,4-tetrahydroisoquinoline pretreated Wistar rat kidney at 13+/-2 MBq, iv after 80 mins; type: ADME, organism-based; design: dose 15 mg/kg, route intravenous; summary of the method: as §2
[13] = tested on: Duodenum; assay: Biodistribution in Wistar rat duodenum at 11+/-2 MBq, iv after 80 mins; type: ADME, organism-based; summary of the method: as §1
[14] = tested on: Brain; assay: Biodistribution in 15 mg/kg unlabeled 6,7-dimethoxy-2-(3-(5-methoxy-3,4-dihydronaphthalen-1(2H)-ylidene)propyl)-1,2,3,4-tetrahydroisoquinoline pretreated Wistar rat brain at 13+/-2 MBq, iv after 56 mins; type: ADME, organism-based; design: dose 15 mg/kg, route intravenous
Summary of the method: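 Male Wistar rats given saline or unlabeled compound (15 mg/kg, 10 mg/mL in saline with 35% ethanol) via tail vein. [11C] tracer then given via penile vein. Dynamic microPET under anesthesia, with a 3D ROI drawn over the whole brain. SUV taken from the time-activity curve (frames 4×60 s, 3×120 s, 4×300 s, 3×600 s), assuming a density of 1 g/mL. Mean ± SEM.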

[15] = tested on: Colon; assay: Biodistribution in 15 mg/kg unlabeled 6,7-dimethoxy-2-(3-(5-methoxy-3,4-dihydronaphthalen-1(2H)-ylidene)propyl)-1,2,3,4-tetrahydroisoquinoline pretreated Wistar rat colon at 13+/-2 MBq, iv after 80 mins; type: ADME, organism-based; design: dose 15 mg/kg, route intravenous; summary of the method: as §2
[16] = Biodistribution in Wistar rat entorhinal cortex at 11+/-2 MBq, iv after 80 mins; type: ADME, organism-based; summary of the method: as §1
[17] = tested on: Bone; assay: Biodistribution in Wistar rat bone at 11+/-2 MBq, iv after 80 mins; type: ADME, organism-based, Bone element
[18] = Biodistribution in Wistar rat frontal cortex at 11+/-2 MBq, iv after 80 mins; type: ADME, organism-based; summary of the method: as §1
[19] = Biodistribution in 15 mg/kg unlabeled 6,7-dimethoxy-2-(3-(5-methoxy-3,4-dihydronaphthalen-1(2H)-ylidene)propyl)-1,2,3,4-tetrahydroisoquinoline pretreated Wistar rat frontal cortex at 13+/-2 MBq, iv after 80 mins; type: ADME, organism-based; design: dose 15 mg/kg, route intravenous; summary of the method: as §2
[20] = tested on: Striatum; assay: Biodistribution in Wistar rat striatum at 11+/-2 MBq, iv after 80 mins; type: ADME, organism-based
[21] = Biodistribution in Wistar rat amygdala at 11+/-2 MBq, iv after 80 mins; type: ADME, organism-based
[22] = Biodistribution in Wistar rat parietal/temporal/occipital cortex at 11+/-2 MBq, iv after 80 mins; type: ADME, organism-based; summary of the method: as §1
[23] = Biodistribution in Wistar rat cingulate cortex at 11+/-2 MBq, iv after 80 mins; type: ADME, organism-based
[24] = tested on: Hippocampus; assay: Biodistribution in 15 mg/kg unlabeled 6,7-dimethoxy-2-(3-(5-methoxy-3,4-dihydronaphthalen-1(2H)-ylidene)propyl)-1,2,3,4-tetrahydroisoquinoline pretreated Wistar rat hippocampus at 13+/-2 MBq, iv after 80 mins; type: ADME, organism-based; design: dose 15 mg/kg, route intravenous; summary of the method: as §2
[25] = tested on: Heart; assay: Biodistribution in Wistar rat heart at 11+/-2 MBq, iv after 80 mins; type: ADME, organism-based; summary of the method: as §1
[26] = tested on: Ileum; assay: Biodistribution in Wistar rat ileum at 11+/-2 MBq, iv after 80 mins; type: ADME, organism-based; summary of the method: as §1
[27] = tested on: Plasma; assay: Biodistribution in 15 mg/kg unlabeled 6,7-dimethoxy-2-(3-(5-methoxy-3,4-dihydronaphthalen-1(2H)-ylidene)propyl)-1,2,3,4-tetrahydroisoquinoline pretreated Wistar rat plasma at 13+/-2 MBq, iv after 80 mins; type: ADME, organism-based; design: dose 15 mg/kg, route intravenous; summary of the method: as §2

SUV [1]: 1.85
SUV [2]: 0.24
SUV [3]: 0.6
SUV [4]: 0.64
SUV [5]: 2.73
SUV [6]: 0.4
SUV [7]: 0.68
SUV [8]: 0.44
SUV [9]: 2.34
SUV [10]: 1.53
SUV [11]: 2.66
SUV [12]: 1.3
SUV [13]: 3.06
SUV [14]: 0.68
SUV [15]: 0.74
SUV [16]: 0.55
SUV [17]: 0.78
SUV [18]: 0.65
SUV [19]: 0.37
SUV [20]: 0.46
SUV [21]: 0.65
SUV [22]: 0.65
SUV [23]: 0.7
SUV [24]: 0.44
SUV [25]: 0.48
SUV [26]: 1.94
SUV [27]: 0.56
SMILES: COc1cc2c(cc1OC)CN(CC/C=C1\CCCc3c(O[11CH3])cccc31)CC2

Reference: ChEMBL document CHEMBL1137781, “Synthesis and preclinical evaluation of novel PET probes for P-glycoprotein function and expression” (J Med Chem, 2009)
